Measured values published in ChEMBL document CHEMBL1156957, “Synthesis, antitubulin, and antiproliferative SAR of analogues of 2-methoxyestradiol-3,17-O,O-bis-sulfamate” (J Med Chem, 2010).

Columns and labels:
[1] = tested on: DU-145; experiment: Antiproliferative activity against human DU145 cells after 96 hrs by WST-1 assay; type: functional; details: DU-145, 96 h
Outline: (§1)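 DU-145 and MDA-MB-231 cells kept in RPMI-1640 with 10% FBS, penicillin and streptomycin at 37 °C, 5% CO2. Seeded at 5000 cells/well and exposed to 10^-9–10^-4 M compound or vehicle for 96 h. Live cells counted by WST-1. Viability taken as percent of mean control and GI50 derived. Triplicate experiments.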

[2] = tested on: MDA-MB-231; experiment: Antiproliferative activity against human MDA-MB-231 cells after 96 hrs by WST-1 assay; type: functional; details: MDA-MB-231, 96 h; outline: as §1
[3] = tested on: HOP-62; experiment: Antiproliferative activity against human HOP62 cells after 96 hrs by WST-1 assay; type: functional; details: HOP-62, 96 h
[4] = tested on: HCT-116; experiment: Antiproliferative activity against human HCT116 cells after 96 hrs by WST-1 assay; type: functional; details: HCT-116, 96 h
[5] = tested on: SF-539; experiment: Antiproliferative activity against human SF539 cells after 96 hrs by WST-1 assay; type: functional; details: SF-539, 96 h
[6] = tested on: UACC-62; experiment: Antiproliferative activity against human UACC62 cells after 96 hrs by WST-1 assay; type: functional; details: UACC-62, 96 h
[7] = tested on: OVCAR-3; experiment: Antiproliferative activity against human OVCAR-3 cells after 96 hrs by WST-1 assay; type: functional; details: OVCAR-3, 96 h
[8] = tested on: SN12C; experiment: Antiproliferative activity against human SN12C cells after 96 hrs by WST-1 assay; type: functional
[9] = Inhibition of bovine brain tubulin assembly assessed as decrease in turbidity after 20 mins; design: species or system Bos taurus
Outline: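 Bovine brain tubulin at 1.0 mg/mL (10 μM) preincubated 15 min at 30 °C with varying compound concentrations, no GTP. Chilled on ice, then GTP added (0.4 mM final). Baseline taken at 0 °C, then rapid jump to 30 °C and turbidity rise followed spectrophotometrically for 20 min. IC50 is the concentration halving the turbidity increase.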

[10] = organism: Bos taurus; experiment: Displacement of [3H]colchicine from bovine brain tubulin at 5 uM after 10 mins
[11] = tested on: MCF7; experiment: Antiproliferative activity against human MCF7 cells after 96 hrs by WST-1 assay; type: functional; details: MCF7, 96 h

Row | Structure (SMILES) | GI50 [1] | GI50 [2] | GI50 [4] | GI50 [7] | IC50 [9] | inhibition [10] | GI50 [11] | GI50 [3] | GI50 [5] | GI50 [6] | GI50 [8]
1 | CCc1cc2c(cc1O)CC[C@@H]1[C@@H]2CC[C@]2(C)[C@@H](N)CC[C@@H]12 | 60.8 µM |  |  |  |  |  |  |  |  |  | 
2 | CCc1cc2c(cc1O)CC[C@@H]1[C@@H]2CC[C@]2(C)[C@@H](CCN(C)C)CC[C@@H]12 | 7.96 µM | 4.74 µM |  |  |  |  |  |  |  |  | 
3 | COc1cc2c(cc1OCc1ccccc1)CC[C@@H]1[C@@H]2CC[C@]2(C)[C@@H](OS(C)(=O)=O)CC[C@@H]12 |  |  | 5.9 µM | 2.9 µM |  |  |  | 6.9 µM | 4.6 µM | 14.4 µM | 19.9 µM
4 | CCc1cc2c(cc1OS(N)(=O)=O)CC[C@@H]1[C@@H]2CC[C@]2(C)[C@@H](OS(N)(=O)=O)CC[C@@H]12 |  |  |  | < 0.01 µM | 1.3 µM | 45% |  | < 0.01 µM | < 0.01 µM | < 0.01 µM | 0.028 µM
5 | COc1cc2c(cc1OS(N)(=O)=O)CC[C@@H]1[C@@H]2CC[C@]2(C)[C@@H](NS(C)(=O)=O)CC[C@@H]12 | 9.9 µM | 5.2 µM | 5.6 µM | 3.5 µM |  |  |  | 9.6 µM | 3.2 µM | 7.1 µM | 23.4 µM
6 | COc1cc2c(cc1OS(N)(=O)=O)CC[C@@H]1[C@@H]2CC[C@]2(C)C(=O)CC[C@@H]12 | 0.46 µM | 0.12 µM |  |  | 3.3 µM | 22% |  |  |  |  | 
7 | COc1cc2c(cc1OS(=O)(=O)N(C)C)CC[C@@H]1[C@@H]2CC[C@]2(C)C(=O)CC[C@@H]12 |  |  |  |  | > 40 µM |  | > 10 µM |  |  |  | 
8 | COc1cc2c(cc1O)CC[C@@H]1[C@@H]2CC[C@]2(C)[C@@H](NS(N)(=O)=O)CC[C@@H]12 | 58.6 µM |  |  |  |  |  |  |  |  |  | 
9 | CCc1cc2c(cc1O)CC[C@@H]1[C@@H]2CC[C@]2(C)[C@@H](NS(C)(=O)=O)CC[C@@H]12 | > 100 µM |  |  |  |  |  |  |  |  |  | 
10 | COc1cc2c(cc1O)CC[C@@H]1[C@@H]2CC[C@]2(C)[C@@H](NS(C)(=O)=O)CC[C@@H]12 | > 100 µM |  | 60.3 µM | > 100 µM |  |  |  | > 100 µM | > 100 µM | > 100 µM | > 100 µM
11 | CCc1cc2c(cc1OS(N)(=O)=O)CC[C@@H]1[C@@H]2CC[C@]2(C)[C@@H](OS(C)(=O)=O)CC[C@@H]12 | 0.57 µM | 0.2 µM | < 0.01 µM | < 0.01 µM | 1.6 µM | 49% |  | < 0.01 µM | < 0.01 µM | < 0.01 µM | < 0.01 µM
12 | COc1cc2c(cc1O)CC[C@@H]1[C@@H]2CC[C@]2(C)[C@@H](O)CC[C@@H]12 [2-METHOXYESTRADIOL] | 1.22 µM |  | 0.47 µM | 0.21 µM | 7 µM | 17% |  | 0.7 µM | 0.32 µM | 0.36 µM | 0.95 µM
13 | COc1cc2c(cc1O)CC[C@@H]1[C@@H]2CC[C@]2(C)[C@@H](N)CC[C@@H]12 | 2.64 µM | 3.56 µM |  |  |  |  |  |  |  |  | 
14 | COc1cc2c(cc1O)CC[C@@H]1[C@@H]2CC[C@]2(C)[C@@H](OS(C)(=O)=O)CC[C@@H]12 | 4.2 µM | 2.37 µM |  |  |  |  |  |  |  |  | 
15 | CCc1cc2c(cc1OS(N)(=O)=O)CC[C@@H]1[C@@H]2CC[C@]2(C)[C@@H](CCN(C)C)CC[C@@H]12 | 3.54 µM | 2.96 µM |  |  |  |  |  |  |  |  | 
16 | CCc1cc2c(cc1O)CC[C@@H]1[C@@H]2CC[C@]2(C)[C@@H](CN(C)C)CC[C@@H]12 | 10.1 µM | 9.5 µM | 11.5 µM | 39.8 µM |  |  |  | 21.4 µM | 16.2 µM | 18.6 µM | 43.7 µM
17 | CCc1cc2c(cc1O)CC[C@@H]1[C@@H]2CC[C@]2(C)[C@@H](C[N+](=O)[O-])CC[C@@H]12 | 12.2 µM | 10.4 µM |  |  |  |  |  |  |  |  | 
18 | COc1cc2c(cc1OS(N)(=O)=O)CC[C@@H]1[C@@H]2CC[C@]2(C)[C@@H](CC#N)CC[C@@H]12 | 0.062 µM | 0.071 µM |  |  | 1.3 µM | 78% |  |  |  |  | 
19 | CCc1cc2c(cc1O)CC[C@@H]1[C@@H]2CC[C@]2(C)[C@@H](OS(C)(=O)=O)CC[C@@H]12 | 5.58 µM |  |  |  |  |  |  |  |  |  | 
20 | CCc1cc2c(cc1O)CC[C@@H]1[C@@H]2CC[C@]2(C)[C@@H](NS(N)(=O)=O)CC[C@@H]12 | > 100 µM |  |  |  |  |  |  |  |  |  | 
21 | COc1cc2c(cc1O)CC[C@@H]1[C@@H]2CC[C@]2(C)C(OS(N)(=O)=O)CC[C@@H]12 (some centres undefined) |  |  |  |  | > 40 µM |  |  |  |  |  | 
22 | CCc1cc2c(cc1O)CC[C@@H]1[C@@H]2CC[C@@]2(C)[C@H]1CC[C@@H]2S(C)(=O)=O | > 100 µM | > 100 µM |  |  |  |  |  |  |  |  | 
23 | COc1cc2c(cc1OS(N)(=O)=O)CC[C@@H]1[C@@H]2CC[C@]2(C)[C@@H](OS(N)(=O)=O)CC[C@@H]12 |  |  | 0.045 µM | < 0.01 µM | 2.2 µM | 28% |  | 0.051 µM | 0.036 µM | < 0.01 µM | 
24 | COc1cc2c(cc1O)CC[C@@H]1[C@@H]2CC[C@]2(C)[C@@H](CC#N)CC[C@@H]12 | 0.49 µM | 0.12 µM |  |  |  |  |  |  |  |  | 

Second part, led by results:

Row | GI50 [1] | GI50 [2] | GI50 [4] | GI50 [7] | IC50 [9] | inhibition [10] | GI50 [11] | Structure (SMILES) | GI50 [3] | GI50 [5] | GI50 [6] | GI50 [8]
25 | 0.52 µM | 0.23 µM | 0.78 µM | 0.54 µM |  |  |  | COc1cc2c(cc1OS(N)(=O)=O)CC[C@@H]1[C@@H]2CC[C@]2(C)[C@@H](OS(C)(=O)=O)CC[C@@H]12 | 1.17 µM | 0.34 µM | 0.65 µM | 3.1 µM
26 | 3.4 µM |  |  |  | 20 µM |  |  | CCCc1cc2c(cc1OS(N)(=O)=O)CC[C@@H]1[C@@H]2CC[C@]2(C)C(OS(N)(=O)=O)CC[C@@H]12 (some centres undefined) |  |  |  | 
27 | 0.14 µM | 0.17 µM | 0.041 µM | 0.025 µM | 1.7 µM | 74% |  | CCc1cc2c(cc1OS(N)(=O)=O)CC[C@@H]1[C@@H]2CC[C@]2(C)[C@@H](C[N+](=O)[O-])CC[C@@H]12 | 0.031 µM | 0.021 µM | 0.063 µM | 0.066 µM
28 | 6.13 µM | 5.6 µM |  |  |  |  |  | COc1cc2c(cc1OS(N)(=O)=O)CC[C@@H]1[C@@H]2CC[C@]2(C)[C@@H](NS(N)(=O)=O)CC[C@@H]12 |  |  |  | 
29 | 0.11 µM | 0.23 µM |  |  | 3.6 µM | 28% |  | CCc1cc2c(cc1OS(N)(=O)=O)CC[C@@H]1[C@@H]2CC[C@@]2(C)[C@H]1CC[C@@H]2S(C)(=O)=O |  |  |  | 
30 | 0.84 µM | 3.52 µM | 4.37 µM | 0.71 µM |  |  |  | CCc1cc2c(cc1OS(N)(=O)=O)CC[C@@H]1[C@@H]2CC[C@]2(C)[C@@H](NS(C)(=O)=O)CC[C@@H]12 | 4.17 µM | 0.47 µM | 5.89 µM | 6.92 µM
31 | 0.19 µM | 0.23 µM | < 0.01 µM | < 0.01 µM | 2.1 µM | 37% |  | CCc1cc2c(cc1OS(N)(=O)=O)CC[C@@H]1[C@@H]2CC[C@]2(C)[C@@H](CS(C)(=O)=O)CC[C@@H]12 | < 0.01 µM | < 0.01 µM | 10.7 µM | < 0.01 µM
32 | 0.38 µM |  |  |  | 1.3 µM | 46% |  | Cc1cc2c(cc1OS(N)(=O)=O)CC[C@@H]1[C@@H]2CC[C@]2(C)C(OS(N)(=O)=O)CC[C@@H]12 (some centres undefined) |  |  |  | 
33 | 0.054 µM | 0.141 µM |  |  |  |  |  | CCc1cc2c(cc1OS(N)(=O)=O)CC[C@@H]1[C@@H]2CC[C@]2(C)[C@@H](CC#N)CC[C@@H]12 |  |  |  | 
34 | 3.05 µM | 4.03 µM | 9.1 µM | 12.6 µM |  |  |  | CCc1cc2c(cc1OS(N)(=O)=O)CC[C@@H]1[C@@H]2CC[C@]2(C)[C@@H](CN(C)C)CC[C@@H]12 | 13.5 µM | 12.6 µM | 11.7 µM | 18.2 µM
